Results from ChEMBL document CHEMBL5678806, “NMS-P937, an orally available, specific small-molecule polo-like kinase 1 inhibitor with antitumor activity in solid and hematologic malignancies” (Mol Cancer Ther, 2012).
The source made the active and inactive calls. The rule behind the calls is not given here.

Key:
[1] = molecular target: Serine/threonine-protein kinase TBK1 (Homo sapiens) (UniProt Q9UHD2); test: Inhibition of N-terminal His6-tagged recombinant full-length human TBK1 expressed in baculovirus infected Sf21 cells assessed as residual activity at 1 uM relative to control
Sequence of Serine/threonine-protein kinase TBK1 (Homo sapiens) (Q9UHD2 whole entry): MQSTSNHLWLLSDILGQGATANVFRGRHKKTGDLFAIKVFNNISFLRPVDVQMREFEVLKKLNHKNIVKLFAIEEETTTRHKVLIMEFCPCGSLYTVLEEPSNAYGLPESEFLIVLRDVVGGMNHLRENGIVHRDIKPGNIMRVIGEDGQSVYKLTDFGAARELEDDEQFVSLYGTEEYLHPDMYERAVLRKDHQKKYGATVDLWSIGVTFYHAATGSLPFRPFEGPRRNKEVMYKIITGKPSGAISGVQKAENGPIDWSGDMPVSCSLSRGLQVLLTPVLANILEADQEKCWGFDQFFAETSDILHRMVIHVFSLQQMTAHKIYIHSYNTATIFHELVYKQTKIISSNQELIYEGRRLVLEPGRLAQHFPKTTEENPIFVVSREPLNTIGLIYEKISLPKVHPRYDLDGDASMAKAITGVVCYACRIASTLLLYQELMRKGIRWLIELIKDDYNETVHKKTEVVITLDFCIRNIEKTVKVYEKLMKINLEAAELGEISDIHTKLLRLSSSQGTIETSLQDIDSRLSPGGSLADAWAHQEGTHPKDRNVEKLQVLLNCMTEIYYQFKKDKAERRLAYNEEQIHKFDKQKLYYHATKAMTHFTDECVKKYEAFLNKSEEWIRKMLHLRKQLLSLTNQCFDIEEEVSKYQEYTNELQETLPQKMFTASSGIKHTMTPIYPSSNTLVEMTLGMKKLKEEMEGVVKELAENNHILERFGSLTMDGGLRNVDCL

[2] = tested on: LoVo; test: Antiproliferative activity against human LoVo cells assessed as inhibition of cell growth incubated for 72 hrs by cell-titer glo assay; format: functional, cell-based
Outline: (§1)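 Cells seeded at 10,000–30,000/cm² (adherent) or 100,000/mL (nonadherent) in medium with 10% fetal calf serum; after 24 h, treated in duplicate with serial dilutions for 72 h. Viable cell number read by CellTiter-Glo luminescence; IC50 from sigmoidal fit; at least two independent experiments.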

[3] = Antiproliferative activity against human GM03798 cells assessed as inhibition of cell growth incubated for 72 hrs by cell-titer glo assay; format: functional, cell-based; conditions: GM03798, 72 h
Outline: (§2)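 Cells seeded 10,000–30,000/cm² (adherent) or 100,000/mL (suspension) in medium with 10% fetal calf serum; after 24 h treated in duplicate with serial dilutions for 72 h. Viable cells read by CellTiter-Glo luminescence; IC50 from sigmoidal fit; at least two independent experiments.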

[4] = molecular target: Casein kinase I homolog 1 (Saccharomyces cerevisiae S288c) (UniProt P23291); test: Inhibition of yeast CK1 assessed as residual activity at 0.1 uM relative to control
Sequence of Casein kinase I homolog 1 (Saccharomyces cerevisiae S288c) (P23291 whole entry): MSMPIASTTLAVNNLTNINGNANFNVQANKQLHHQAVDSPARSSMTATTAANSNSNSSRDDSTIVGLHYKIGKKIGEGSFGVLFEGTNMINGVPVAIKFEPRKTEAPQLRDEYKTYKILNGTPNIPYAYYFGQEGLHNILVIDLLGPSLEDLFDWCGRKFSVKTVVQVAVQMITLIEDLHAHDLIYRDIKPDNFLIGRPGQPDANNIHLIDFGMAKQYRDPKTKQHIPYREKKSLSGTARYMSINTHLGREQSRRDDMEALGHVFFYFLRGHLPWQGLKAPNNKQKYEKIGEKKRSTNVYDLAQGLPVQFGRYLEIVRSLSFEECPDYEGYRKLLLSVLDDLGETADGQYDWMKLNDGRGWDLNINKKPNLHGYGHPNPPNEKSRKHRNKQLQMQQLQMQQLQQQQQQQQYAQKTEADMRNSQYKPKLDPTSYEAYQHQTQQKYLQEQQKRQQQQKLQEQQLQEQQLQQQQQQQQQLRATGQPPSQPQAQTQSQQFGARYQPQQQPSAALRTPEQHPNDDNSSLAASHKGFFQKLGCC

[5] = Antiproliferative activity against human NPA cells assessed as inhibition of cell growth incubated for 72 hrs by cell-titer glo assay; format: functional, cell-based
Outline: (§3)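 Cells from ATCC or ECACC, kept in supplier-recommended medium with 1% penicillin-streptomycin at 37°C, 5% CO₂. Seeded at 10,000–30,000/cm² (adherent) or 100,000/mL (nonadherent) in medium with 10% fetal calf serum. Dosed after 24 h in duplicate with serial dilutions. Viable cells read by CellTiter-Glo 72 h later. IC50 from sigmoidal fit. At least two independent experiments.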

[6] = molecular target: Macrophage colony-stimulating factor 1 receptor (Homo sapiens) (UniProt P07333); test: Inhibition of N-terminal His6-tagged recombinant human Fms (538 to end residues) expressed in baculovirus infected Sf21 cells assessed as residual activity at 1 uM relative to control
Sequence of Macrophage colony-stimulating factor 1 receptor (Homo sapiens) (P07333 whole entry): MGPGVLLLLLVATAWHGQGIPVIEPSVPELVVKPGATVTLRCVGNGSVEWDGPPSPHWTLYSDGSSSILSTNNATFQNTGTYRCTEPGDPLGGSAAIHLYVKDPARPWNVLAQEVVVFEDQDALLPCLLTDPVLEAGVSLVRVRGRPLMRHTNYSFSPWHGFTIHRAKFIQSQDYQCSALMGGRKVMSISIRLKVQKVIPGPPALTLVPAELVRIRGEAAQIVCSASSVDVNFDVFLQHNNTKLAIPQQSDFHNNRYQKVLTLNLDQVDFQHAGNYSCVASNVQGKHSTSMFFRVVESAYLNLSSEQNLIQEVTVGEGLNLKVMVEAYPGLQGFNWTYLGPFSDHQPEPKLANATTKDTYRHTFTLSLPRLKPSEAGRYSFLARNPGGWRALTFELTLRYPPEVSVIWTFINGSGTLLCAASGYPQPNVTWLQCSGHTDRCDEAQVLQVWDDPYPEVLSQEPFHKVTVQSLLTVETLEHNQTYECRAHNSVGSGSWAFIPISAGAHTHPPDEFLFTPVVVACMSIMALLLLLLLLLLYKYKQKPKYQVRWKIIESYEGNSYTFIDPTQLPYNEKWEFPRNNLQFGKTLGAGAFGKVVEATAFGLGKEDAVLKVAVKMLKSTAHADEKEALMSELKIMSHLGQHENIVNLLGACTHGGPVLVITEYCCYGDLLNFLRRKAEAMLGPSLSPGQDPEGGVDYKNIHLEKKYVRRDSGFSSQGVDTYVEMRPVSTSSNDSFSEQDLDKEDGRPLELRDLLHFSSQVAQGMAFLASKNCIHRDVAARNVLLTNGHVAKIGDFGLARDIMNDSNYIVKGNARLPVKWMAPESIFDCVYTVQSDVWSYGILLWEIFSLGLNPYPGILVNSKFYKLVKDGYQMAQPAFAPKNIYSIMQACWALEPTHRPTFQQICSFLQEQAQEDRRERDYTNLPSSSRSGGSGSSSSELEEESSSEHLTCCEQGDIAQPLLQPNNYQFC

[7] = molecular target: Protein kinase C delta type (Homo sapiens) (UniProt Q05655); test: Inhibition of N-terminal His6-tagged recombinant human PKCdelta (2 to end residues) expressed in Sf21 cells assessed as residual activity at 1 uM relative to control
Sequence of Protein kinase C delta type (Homo sapiens) (Q05655 whole entry, looked up): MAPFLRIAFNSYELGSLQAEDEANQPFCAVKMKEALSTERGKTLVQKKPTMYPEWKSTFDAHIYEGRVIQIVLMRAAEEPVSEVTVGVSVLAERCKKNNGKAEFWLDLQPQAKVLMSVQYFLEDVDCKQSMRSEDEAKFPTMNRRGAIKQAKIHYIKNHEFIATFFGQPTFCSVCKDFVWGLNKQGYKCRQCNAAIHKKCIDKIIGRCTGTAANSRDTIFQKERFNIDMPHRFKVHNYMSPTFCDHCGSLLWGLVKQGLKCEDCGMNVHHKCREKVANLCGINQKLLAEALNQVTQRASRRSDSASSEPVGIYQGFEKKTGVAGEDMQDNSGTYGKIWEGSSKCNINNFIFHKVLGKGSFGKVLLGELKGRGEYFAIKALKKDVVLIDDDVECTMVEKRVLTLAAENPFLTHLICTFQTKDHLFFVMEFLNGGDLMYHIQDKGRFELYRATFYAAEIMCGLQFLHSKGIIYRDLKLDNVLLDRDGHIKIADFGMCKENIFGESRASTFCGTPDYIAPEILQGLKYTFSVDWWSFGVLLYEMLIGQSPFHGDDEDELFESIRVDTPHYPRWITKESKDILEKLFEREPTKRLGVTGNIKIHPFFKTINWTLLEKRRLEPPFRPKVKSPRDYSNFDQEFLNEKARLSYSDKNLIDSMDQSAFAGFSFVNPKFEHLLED

[8] = molecular target: MAP kinase-activated protein kinase 5 (Homo sapiens) (UniProt Q8IW41); test: Inhibition of N-terminal His6-tagged recombinant human full-length PRAK expressed in baculovirus infected Sf21 cells assessed as residual activity at 0.1 uM relative to control
Sequence of MAP kinase-activated protein kinase 5 (Homo sapiens) (Q8IW41 whole entry): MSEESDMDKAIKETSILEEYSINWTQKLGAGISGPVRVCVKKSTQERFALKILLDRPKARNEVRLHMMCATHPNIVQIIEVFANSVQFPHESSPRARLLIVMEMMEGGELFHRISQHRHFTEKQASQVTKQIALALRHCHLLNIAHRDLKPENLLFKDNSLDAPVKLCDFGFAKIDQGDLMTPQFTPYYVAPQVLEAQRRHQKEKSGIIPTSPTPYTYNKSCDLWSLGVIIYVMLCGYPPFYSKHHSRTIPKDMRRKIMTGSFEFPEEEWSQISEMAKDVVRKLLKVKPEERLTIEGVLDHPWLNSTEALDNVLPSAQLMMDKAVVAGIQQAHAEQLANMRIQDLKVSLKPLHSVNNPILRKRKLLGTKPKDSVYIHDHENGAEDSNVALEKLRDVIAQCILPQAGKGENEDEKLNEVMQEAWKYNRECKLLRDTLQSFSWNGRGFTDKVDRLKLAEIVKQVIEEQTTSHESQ

[9] = AUC in male cynomolgus monkey at 5 mg/kg, iv by LC-MS analysis; format: ADME, organism-based, Macaca fascicularis; conditions: in vivo
[10] = tested on: NCI-H889; test: Antiproliferative activity against human NCI-H889 cells assessed as inhibition of cell growth incubated for 72 hrs by cell-titer glo assay; format: functional, cell-based; conditions: NCI-H889, 72 h; outline: as §3
[11] = molecular target: Cytoplasmic tyrosine-protein kinase BMX (Homo sapiens) (UniProt P51813); test: Inhibition of recombinant human Bmx assessed as residual activity at 1 uM relative to control
Sequence of Cytoplasmic tyrosine-protein kinase BMX (Homo sapiens) (P51813 whole entry): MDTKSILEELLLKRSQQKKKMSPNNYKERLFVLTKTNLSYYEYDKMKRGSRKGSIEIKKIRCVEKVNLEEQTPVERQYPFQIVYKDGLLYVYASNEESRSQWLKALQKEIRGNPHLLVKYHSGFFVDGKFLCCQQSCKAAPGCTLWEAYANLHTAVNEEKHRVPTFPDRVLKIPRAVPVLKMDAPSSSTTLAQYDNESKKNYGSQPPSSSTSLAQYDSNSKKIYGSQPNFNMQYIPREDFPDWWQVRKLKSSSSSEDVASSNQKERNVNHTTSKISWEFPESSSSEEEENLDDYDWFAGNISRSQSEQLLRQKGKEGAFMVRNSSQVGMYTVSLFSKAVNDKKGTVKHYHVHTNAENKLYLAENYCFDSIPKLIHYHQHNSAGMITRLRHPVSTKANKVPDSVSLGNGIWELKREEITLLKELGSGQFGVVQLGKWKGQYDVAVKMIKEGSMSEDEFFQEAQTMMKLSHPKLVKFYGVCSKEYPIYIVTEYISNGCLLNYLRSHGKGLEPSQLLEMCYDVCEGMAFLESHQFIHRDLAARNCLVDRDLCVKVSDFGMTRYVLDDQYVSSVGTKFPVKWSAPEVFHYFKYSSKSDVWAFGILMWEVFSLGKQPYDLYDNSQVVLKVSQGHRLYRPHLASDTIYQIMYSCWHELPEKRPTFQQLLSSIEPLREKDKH

[12] = tested on: MDA-MB-453; test: Antiproliferative activity against human MDA-MB-453 cells assessed as inhibition of cell growth incubated for 72 hrs by cell-titer glo assay; format: functional, cell-based; conditions: MDA-MB-453, 72 h; outline: as §1
[13] = Antiproliferative activity against human Lovo/DX cells assessed as inhibition of cell growth incubated for 72 hrs by cell-titer glo assay; format: functional, cell-based; outline: as §1
[14] = tested on: HL-60; test: Antitumor activity against human HL-60 cells xenografted in nu/nu mouse assessed as efficacy parameter L0 at 60 mg/kg, po administered for 10 days relative to control; format: functional; conditions: time 10 day
[15] = Antiproliferative activity against human CL-11 cells assessed as inhibition of cell growth incubated for 72 hrs by cell-titer glo assay; format: functional, cell-based; conditions: CL-11, 72 h; outline: as §2
[16] = tested on: SF-268; test: Antiproliferative activity against human SF-268 cells assessed as inhibition of cell growth incubated for 72 hrs by cell-titer glo assay; format: functional, cell-based; conditions: SF-268, 72 h; outline: as §3
[17] = tested on: DLD-1; test: Antiproliferative activity against human DLD-1 cells assessed as inhibition of cell growth incubated for 72 hrs by cell-titer glo assay; format: functional, cell-based; conditions: DLD-1, 72 h; outline: as §2
[18] = molecular target: NUAK family SNF1-like kinase 1 (Homo sapiens) (UniProt O60285); test: Inhibition of N-terminal 6His-tagged recombinant human ARK5 (2 to end residues) expressed in baculovirus infected Sf21 cells assessed as residual activity at 1 uM relative to control
[19] = tested on: A2780; test: Induction of cell cycle arrest in human A2780 cells assessed as accumulation of cells in G2/M phase by measuring NPM phosphorylation on Thr199 incubated for 24 hrs by Western blotting analysis; format: functional, cell-based; conditions: dose 0.02-0.2 µmol/L
Outline: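 A2780 ovarian carcinoma cells treated 24 h with a range of concentrations, with DMSO and nocodazole controls. 20 µg protein extract separated by SDS-PAGE and immunoblotted with chemiluminescent detection. Probed for total and phospho-Thr210 PLK1, phospho-Ser10 histone H3, phospho-Thr199 NPM and phospho-Tyr15 CDK1. Total NPM, tubulin and total CDK1 served as loading controls.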

[20] = tested on: A2780; test: Induction of mitosis in human A2780 cells xenografted in nu/nu mouse assessed as increased Histone H3 phosphorylation on Ser10 at 60 mg/kg, po administered for 2 to 6 hrs by immunohistochemistry analysis; format: functional, organism-based; conditions: time 2-6 hrs
[21] = tested on: CCRF-CEM; test: Antiproliferative activity against human CCRF-CEM cells assessed as inhibition of cell growth incubated for 72 hrs by cell-titer glo assay; format: functional, cell-based; outline: as §2
[22] = molecular target: Tyrosine-protein kinase Fgr (Homo sapiens) (UniProt P09769); test: Inhibition of N-terminal His6-tagged recombinant human Fgr (2 to end residues) expressed in baculovirus infected Sf21 cells assessed as residual activity at 1 uM relative to control
Sequence of Tyrosine-protein kinase Fgr (Homo sapiens) (P09769 2-529 limits assumed): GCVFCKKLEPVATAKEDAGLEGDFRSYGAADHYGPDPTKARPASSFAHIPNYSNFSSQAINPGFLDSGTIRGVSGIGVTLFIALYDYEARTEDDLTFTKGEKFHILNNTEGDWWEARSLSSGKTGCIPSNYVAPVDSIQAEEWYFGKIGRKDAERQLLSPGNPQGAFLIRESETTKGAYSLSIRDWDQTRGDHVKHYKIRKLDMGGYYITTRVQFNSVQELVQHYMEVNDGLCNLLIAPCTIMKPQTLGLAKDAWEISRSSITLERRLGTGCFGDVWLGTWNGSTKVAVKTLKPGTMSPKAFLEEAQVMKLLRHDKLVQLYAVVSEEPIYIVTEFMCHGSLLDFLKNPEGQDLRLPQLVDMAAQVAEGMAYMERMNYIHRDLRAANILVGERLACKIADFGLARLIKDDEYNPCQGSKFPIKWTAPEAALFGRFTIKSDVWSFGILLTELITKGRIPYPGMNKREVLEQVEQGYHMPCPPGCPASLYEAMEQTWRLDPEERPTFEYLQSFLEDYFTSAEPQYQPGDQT

[23] = tested on: SUD4; test: Antiproliferative activity against human SU-DHL-4 cells assessed as inhibition of cell growth incubated for 72 hrs by cell-titer glo assay; format: functional, cell-based; conditions: SU-DHL-4, 72 h
[24] = tested on: SW948; test: Antiproliferative activity against human SW948 cells assessed as inhibition of cell growth incubated for 72 hrs by cell-titer glo assay; format: functional, cell-based; conditions: SW948, 72 h
[25] = tested on: HCT-116; test: Antitumor activity against human HCT-116 cells xenografted in nu/nu mouse assessed as tumor growth inhibition at 60 mg/kg administered for 10 days relative to control; format: functional; conditions: HCT-116, 240 h, time 10 day, read-out: TGI
[26] = tested on: MeWo; test: Antiproliferative activity against human MeWo cells assessed as inhibition of cell growth incubated for 72 hrs by cell-titer glo assay; format: functional, cell-based; outline: as §3
[27] = Clearance in Beagle dog at 5 mg/kg, iv by LC-MS analysis; format: ADME, organism-based, Canis lupus familiaris; conditions: in vivo
[28] = tested on: U2OS; test: Antiproliferative activity against human U2OS cells assessed as inhibition of cell growth incubated for 72 hrs by cell-titer glo assay; format: functional, cell-based
[29] = tested on: A2780; test: Induction of mitosis in human A2780 cells xenografted in nu/nu mouse assessed as increased NPM phosphorylation on Thr199 at 60 mg/kg, po administered for 2 to 6 hrs by immunohistochemistry analysis; format: functional, organism-based; conditions: time 2-6 hrs

In the case of `CN1CCN(c2ccc(OC(F)(F)F)c(Nc3ncc4c(n3)-c3c(c(C(N)=O)nn3CCO)CC4)c2)CC1` [ONVANSERTIB], the Activity [1] is reported as 96%, the IC50 [2] is reported as 65 nM and the IC50 [3] is reported as 55 nM. It also gave an Activity [4] of 42%, an IC50 [5] of 72 nM and an Activity [6] of 90%. The Activity [7] was 93%, the Activity [8] was 126% and the AUC [9] was 14.1 µM·h. For the same molecule, the IC50 [10] was 135 nM, the Activity [11] was 85% and the IC50 [12] was 90 nM. The IC50 [13] was 1720 nM, the Activity [14] was 0.06 g and the IC50 [15] was 139 nM. It also gave an IC50 [16] of 90 nM, an IC50 [17] of 329 nM and an Activity [18] of 93%. The Activity [19] was “Dose-Dependent Effect”, the Activity [20] was “Active” and the IC50 [21] was 55 nM. It also gave an Activity [22] of 85%, an IC50 [23] of 56 nM and an IC50 [24] of 124 nM. The inhibition in vivo at 60 mg/kg [25] was 89%, the IC50 [26] was 237 nM and the clearance [27] was 43.8 mL/min/kg. The IC50 [28] was 285 nM and the Activity [29] was “Active”.
